Experimental data as given in ChEMBL document CHEMBL3272092, “Synthesis and antihypertensive activity of 5-thio-2-pyridinecarboxylic acid derivatives” (J Med Chem, 1978).

Assays:
Rattus norvegicus [1] = assay: Antihypertensive activity in spontaneous hypertensive rat model assessed as decrease in blood pressure at 100 mg/kg, po administered for 2 to 4 days measured on day 2 to day 4; type: functional
Outline: (§1)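 SHR, 4–6 per drug, were dosed daily by gavage for 2 or 4 consecutive days in 3% cornstarch, 5% PEG-400 and 1 drop Tween 80 per mL. After 1 h acclimation, systolic pressure was read by tail-cuff (inflated to 250 mmHg, then lowered; pulse reemergence), at least three readings, at 1, 2, 3 and 24 h post-dose. The peak fall is scored: +, <20 mm up to >80 mm.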

Rattus norvegicus [2] = assay: Toxicity in spontaneous hypertensive rat model assessed as effect on heart rate at 100 mg/kg, po administered for 2 to 4 days; type: organism-based; parameters: dose 100 mg/kg, route oral; settings: in vivo
Outline: (§2)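 Heart rate in SHR was counted from tail-cuff pressure pulses after 1 h acclimation. Rats (4–6 per drug) were gavaged daily for 2 or 4 days at 100 mg/kg (sometimes 200 mg/kg) in 3% cornstarch, 5% PEG-400 and 1 drop Tween 80 per mL. Recordings were at 1, 2, 3 and 24 h after each dose.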

Rattus norvegicus [3] = assay: Antihypertensive activity in spontaneous hypertensive rat model assessed as decrease in blood pressure at 200 mg/kg, po administered for 2 to 4 days measured on day 2 to day 4; type: functional; outline: as §1
Rattus norvegicus [4] = assay: Toxicity in spontaneous hypertensive rat model assessed as bradycardia at 100 to 200 mg/kg, po administered for 2 to 4 days; type: organism-based; parameters: route oral; settings: in vivo; outline: as §2
Canis familiaris [5] = assay: Antihypertensive activity in unanesthetized renal hypertensive Mongrel dog model assessed as change in mean blood pressure at 100 mg/kg, po qd measured on day 1; type: functional, Canis lupus familiaris
Outline: (§3)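 Unanesthetized renal hypertensive dogs. Arterial pressure was recorded via a hypodermic needle and polyethylene tubing to a pressure transducer. Drug was given orally once daily as solid in a gelatin capsule. Pressure was determined 1.5, 3, 6 and 24 h after each dose, and the maximum change over each daily monitored session is reported.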

Canis familiaris [6] = assay: Antihypertensive activity in unanesthetized renal hypertensive Mongrel dog model assessed as change in mean blood pressure at 100 mg/kg, po qd measured on day 2; type: functional, Canis lupus familiaris; outline: as §3
Canis familiaris [7] = assay: Toxicity in unanesthetized renal hypertensive Mongrel dog model assessed as change in heart rate at 100 mg/kg, po qd measured on day 1; type: organism-based, Canis lupus familiaris; parameters: dose 100 mg/kg, route oral; settings: in vivo
Outline: (§4)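 Heart rate in unanesthetized renal hypertensive dogs was counted manually from the transducer-recorded arterial pressure trace. Oral dosing was once daily as solid in a gelatin capsule. Readings were at 1.5, 3, 6 and 24 h post-dose, and the maximum change per daily session is reported.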

Canis familiaris [8] = assay: Toxicity in unanesthetized renal hypertensive Mongrel dog model assessed as change in heart rate at 100 mg/kg, po qd measured on day 2; type: organism-based, Canis lupus familiaris; parameters: dose 100 mg/kg, route oral; settings: in vivo; outline: as §4
Squirrel monkey [9] = assay: Antihypertensive activity in normotensive squirrel monkey model assessed as decrease in systolic blood pressure at 100 mg/kg, po qd measured on day 2 by sphygmomanometry; type: functional, Saimiri sciureus, Artery
Outline: (§5)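 Restrained squirrel monkeys of either sex with tails warmed by infrared lamp. Systolic pressure was measured indirectly with a tail-base occlusion cuff and pulse transducer. Doses were given daily by gavage as a suspension in 3% cornstarch, 5% PEG-400 and 1 drop Tween 80 per 10 mL. Readings were taken 1.5, 3, 5 and 24 h post-dose. Values are the peak change after each dose, analysed by paired t test.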

Squirrel monkey [10] = assay: Antihypertensive activity in normotensive squirrel monkey model assessed as decrease in systolic blood pressure at 100 mg/kg, po qd measured on day 1 by sphygmomanometry; type: functional, Saimiri sciureus, Artery; outline: as §5
Squirrel monkey [11] = assay: Antihypertensive activity in normotensive squirrel monkey model assessed as decrease in systolic blood pressure at 100 mg/kg, po qd measured on day 3 by sphygmomanometry; type: functional, Saimiri sciureus, Artery; outline: as §5
Squirrel monkey [12] = assay: Antihypertensive activity in normotensive squirrel monkey model assessed as decrease in systolic blood pressure at 100 mg/kg, po qd measured on day 4 by sphygmomanometry; type: functional, Saimiri sciureus, Artery; outline: as §5
Squirrel monkey [13] = assay: Toxicity in normotensive squirrel monkey model assessed as change in heart rate at 100 mg/kg, po qd measured on day 2; type: organism-based, Saimiri sciureus; parameters: dose 100 mg/kg, route oral; settings: in vivo
Outline: (§6)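 Heart rate in restrained, tail-warmed squirrel monkeys was counted manually from the tail-cuff pressure record. Daily gavage used a suspension in 3% cornstarch, 5% PEG-400 and 1 drop Tween 80 per 10 mL. Monitoring was at 1.5, 3, 5 and 24 h after each dose, and the peak change per administration is reported. Paired t test.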

Squirrel monkey [14] = assay: Toxicity in normotensive squirrel monkey model assessed as change in heart rate at 100 mg/kg, po qd measured on day 1; type: organism-based, Saimiri sciureus; parameters: dose 100 mg/kg, route oral; settings: in vivo; outline: as §6
Squirrel monkey [15] = assay: Toxicity in normotensive squirrel monkey model assessed as change in heart rate at 100 mg/kg, po qd measured on day 3; type: organism-based, Saimiri sciureus; parameters: dose 100 mg/kg, route oral; settings: in vivo; outline: as §6
Squirrel monkey [16] = assay: Toxicity in normotensive squirrel monkey model assessed as change in heart rate at 100 mg/kg, po qd measured on day 4; type: organism-based, Saimiri sciureus; parameters: dose 100 mg/kg, route oral; settings: in vivo; outline: as §6
Canis familiaris [17] = assay: Toxicity in unanesthetized renal hypertensive Mongrel dog model assessed as emesis at 100 mg/kg, po qd measured on day 1 to 4; type: organism-based, Canis lupus familiaris; parameters: dose 100 mg/kg, route oral; settings: in vivo
Rattus norvegicus [18] = assay: Toxicity in spontaneous hypertensive rat model at 100 mg/kg, po administered for 2 to 4 days; type: organism-based; parameters: dose 100 mg/kg, route oral; settings: in vivo
Rattus norvegicus [19] = assay: Toxicity in spontaneous hypertensive rat model assessed as bradycardia at 200 mg/kg, po administered for 2 to 4 days; type: organism-based; parameters: dose 200 mg/kg, route oral; settings: in vivo; outline: as §2
Canis familiaris [20] = assay: Antihypertensive activity in unanesthetized renal hypertensive Mongrel dog model assessed as change in mean blood pressure at 30 mg/kg, po qd measured on day 1; type: functional, Canis lupus familiaris; outline: as §3
Canis familiaris [21] = assay: Antihypertensive activity in unanesthetized renal hypertensive Mongrel dog model assessed as change in mean blood pressure at 30 mg/kg, po qd measured on day 2; type: functional, Canis lupus familiaris; outline: as §3
Canis familiaris [22] = assay: Antihypertensive activity in unanesthetized renal hypertensive Mongrel dog model assessed as change in mean blood pressure at 30 mg/kg, po qd measured on day 3; type: functional, Canis lupus familiaris; outline: as §3
Canis familiaris [23] = assay: Toxicity in unanesthetized renal hypertensive Mongrel dog model assessed as change in heart rate at 30 mg/kg, po qd measured on day 1; type: organism-based, Canis lupus familiaris; parameters: dose 30 mg/kg, route oral; settings: in vivo; outline: as §4
Canis familiaris [24] = assay: Toxicity in unanesthetized renal hypertensive Mongrel dog model assessed as change in heart rate at 30 mg/kg, po qd measured on day 2; type: organism-based, Canis lupus familiaris; parameters: dose 30 mg/kg, route oral; settings: in vivo; outline: as §4
Canis familiaris [25] = assay: Toxicity in unanesthetized renal hypertensive Mongrel dog model assessed as change in heart rate at 30 mg/kg, po qd measured on day 3; type: organism-based, Canis lupus familiaris; parameters: dose 30 mg/kg, route oral; settings: in vivo; outline: as §4
Squirrel monkey [26] = assay: Toxicity in normotensive squirrel monkey model at 100 mg/kg, po qd measured on day 3; type: organism-based, Saimiri sciureus; parameters: dose 100 mg/kg, route oral; settings: in vivo
Canis familiaris [27] = assay: Toxicity in unanesthetized renal hypertensive Mongrel dog model assessed as emesis at 30 mg/kg, po qd measured on day 1 to 4; type: organism-based, Canis lupus familiaris; parameters: dose 30 mg/kg, route oral; settings: in vivo

Q: For `COc1ccc(CSc2ccc(C(=O)[O-])nc2)cc1.[Na+]`, which Activity (Rattus norvegicus [1]) is on record?
A: <20 mmHg

Q: How did the Activity (Rattus norvegicus [1]) turn out when `O=C(O)c1ccc(Sc2cccc(Cl)c2)cn1` was run?
A: >20 mmHg

Q: `Cc1ccc(CSc2ccc(C(=O)[O-])nc2)cc1.[Na+]` was tested. Which Activity (Rattus norvegicus [1]) did it give?
A: <20 mmHg

Q: For `CCCCSc1ccc(C(=O)O)nc1`, which Activity (Rattus norvegicus [1]) is on record?
A: >20 mmHg

Q: What about the Activity (Rattus norvegicus [2]) of the same compound?
A: Non-toxic

Q: With `O=C(O)c1ccc(SCc2ccccc2Cl)cn1` as the compound, how does the Activity (Rattus norvegicus [1]) read?
A: <20 mmHg

Q: Which Activity (Rattus norvegicus [1]) does the source give for `CC(Sc1ccc(C(=O)O)nc1)c1cccc(C(F)(F)F)c1` (stereo not given) here?
A: >40 mmHg

Q: How did the Activity (Rattus norvegicus [1]) turn out when `O=C([O-])c1ccc([S+]([O-])CCCc2ccccc2)cn1.[Na+]` (stereo not given) was run?
A: <20 mmHg

Q: `O=C(O)c1ccc([S+]([O-])Cc2cccc(C(F)(F)F)c2)cn1` (stereo not given) was tested. Which Activity (Rattus norvegicus [1]) did it give?
A: >40 mmHg

Q: What about the Activity (Rattus norvegicus [3]) of the same compound?
A: > 60 mmHg

Q: What about the Activity (Rattus norvegicus [4]) of the same compound?
A: Toxic

Q: And the Activity (Canis familiaris [5])?
A: -7 mmHg

Q: And the Activity (Canis familiaris [6])?
A: -10 mmHg

Q: And the Activity (Canis familiaris [7])?
A: 10 bpm

Q: What about the Activity (Canis familiaris [8]) of the same compound?
A: 2 bpm

Q: What about the Activity (Squirrel monkey [9]) of the same compound?
A: -29 mmHg

Q: What about the Activity (Squirrel monkey [10]) of the same compound?
A: -30 mmHg

Q: What about the Activity (Squirrel monkey [11]) of the same compound?
A: -19 mmHg

Q: What about the Activity (Squirrel monkey [12]) of the same compound?
A: -19 mmHg

Q: And the Activity (Squirrel monkey [13])?
A: -83 bpm

Q: And the Activity (Squirrel monkey [14])?
A: -43 bpm

Q: What about the Activity (Squirrel monkey [15]) of the same compound?
A: -73 bpm

Q: And the Activity (Squirrel monkey [16])?
A: -33 bpm

Q: And the Activity (Canis familiaris [17])?
A: Non-toxic

Q: How did the Activity (Rattus norvegicus [1]) turn out when `O=C([O-])c1ccc(SCc2ccc(F)cc2)cn1.[Na+]` was run?
A: >20 mmHg

Q: For `Cc1cccc(CSc2ccc(C(=O)O)nc2)c1`, which Activity (Rattus norvegicus [1]) is on record?
A: <20 mmHg

Q: For `COc1ccc(C[S+]([O-])c2ccc(C(=O)O)nc2)cc1` (stereo not given), which Activity (Rattus norvegicus [1]) is on record?
A: >20 mmHg

Q: For `O=C([O-])c1ccc([S+]([O-])Cc2cccc(Br)c2)cn1.[Na+]` (stereo not given), which Activity (Rattus norvegicus [1]) is on record?
A: >20 mmHg

Q: Which Activity (Rattus norvegicus [18]) does the source give for `O=C(O)c1ccc(SCCc2ccccc2)cn1` here?
A: Toxic

Q: Which Activity (Rattus norvegicus [1]) does the source give for `O=C(O)c1ccc(SCCCc2ccccc2)cn1` here?
A: >20 mmHg

Q: How did the Activity (Rattus norvegicus [1]) turn out when `CC(Sc1ccc(C(=O)O)nc1)c1cccc(Cl)c1` (stereo not given) was run?
A: <20 mmHg

Q: Which results are given for `O=C(O)c1ccc(SCc2cccc(C(F)(F)F)c2)cn1`?
A: Activity (Rattus norvegicus [1]): >40 mmHg; Activity (Rattus norvegicus [3]): >80 mmHg; Activity (Rattus norvegicus [19]): Toxic; Activity (Canis familiaris [20]): 12 mmHg; Activity (Canis familiaris [21]): 22 mmHg; Activity (Canis familiaris [22]): 24 mmHg; Activity (Canis familiaris [23]): 5 bpm; Activity (Canis familiaris [24]): 9 bpm; Activity (Canis familiaris [25]): -12 bpm; Activity (Squirrel monkey [9]): -25 mmHg; Activity (Squirrel monkey [10]): -27 mmHg; Activity (Squirrel monkey [11]): -25 mmHg; Activity (Squirrel monkey [13]): -26 bpm; Activity (Squirrel monkey [14]): -40 bpm; Activity (Squirrel monkey [15]): -20 bpm; Activity (Squirrel monkey [26]): Toxic; Activity (Canis familiaris [27]): Non-toxic

Q: For `O=C(O)c1ccc([S+]([O-])c2ccc(Cl)cc2)cn1` (stereo not given), which Activity (Rattus norvegicus [1]) is on record?
A: <20 mmHg

Q: `N#Cc1cccc(CSc2ccc(C(=O)[O-])nc2)c1.[Na+]` was tested. Which Activity (Rattus norvegicus [1]) did it give?
A: >20 mmHg
